This note sets out measurements from paper PMC2804034 (Journal of medicinal chemistry, 2010).

≈ marks a conversion by molar mass, not a printed value. Bounds are passed on as bounds.

One series has as its target cruzain (Trypanosoma cruzi, UniProt P25779). Nature of the series: Cruzain enzymatic assay in 96-well plate format. The format is biochemical. Particulars: secondary assays performed at UCSF. In outline:
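Recombinant cruzain (4 nM final) in 100 mM sodium acetate pH 5.5, 5 mM DTT, 0.001% Triton X-100, preincubated 5 min at room temperature with test compound in DMSO. Reaction started with Z-Phe-Arg-AMC (10 μM). AMC release was followed as the rate of fluorescence increase (ex 355, em 460 nm). DMSO-only wells served as uninhibited control. IC50 was obtained by curve fitting.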

The subject of series [1] is Trypanosoma brucei brucei strain 221. Nature of the series: Trypanosoma brucei brucei assay. The format is cell-based. The note with it: for MIC50: Trypanosoma brucei, 48 h, read-out: Tbb MIC50; for trypanocidal activity against T. brucei: up to 100 μM.
For series [2], the system named is Y strain T. cruzi trypomastigotes. Nature of the series: Trypanosoma cruzi assay in infected J774 macrophages. Type of series: cell-based. The note with it: for activity against T. cruzi: 27 days treatment; for effect against the T. cruzi parasite in cell culture: infected macrophages.
Another series concerns J774 macrophages. Nature of the series: Compound toxicity for host macrophages in the T. cruzi assay. Type of series: cell-based. The note with it: 5 μM.

Chain of cruzain (P25779 123-337 limits assumed): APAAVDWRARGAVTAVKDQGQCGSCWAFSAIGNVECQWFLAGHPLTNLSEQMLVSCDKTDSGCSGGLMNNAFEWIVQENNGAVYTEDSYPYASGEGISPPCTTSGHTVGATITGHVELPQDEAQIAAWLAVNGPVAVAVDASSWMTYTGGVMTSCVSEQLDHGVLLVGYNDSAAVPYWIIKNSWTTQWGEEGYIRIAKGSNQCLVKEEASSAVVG

Take `CCOc1nc(C#N)nc(N2CCCCC2)n1` [Compound 3]: the “IC50 values (in words)” value against cruzain was “mid-nanomolar”. In addition, in series [1], the MIC50 is above 100 µM and the “trypanocidal activity against T. brucei” value is “no trypanocidal activity”.

For the compound `N#Cc1nc(N)nc(N(c2ccccc2)c2ccccc2)n1` [Compound 4], the “IC50 values (in words)” value at cruzain was “mid-nanomolar”. In addition, in series [1], the MIC50 is above 100 µM and the “trypanocidal activity against T. brucei” value is “no trypanocidal activity”.

On to `N#Cc1nc(Nc2cccc([N+](=O)[O-])c2)nc(NC2CCCC2)n1` [Compound 20], for which the MIC50 in series [1] was determined as 100 µM (≈ 32.5 µg/mL).

Take `N#Cc1nc(Nc2cccc(F)c2)nc(NC2CCCC2)n1` [Compound 21]: the MIC50 in series [1] came out at 100 µM (≈ 29.8 µg/mL).

Regarding `N#Cc1nc(Nc2cccc(Cl)c2)nc(NC2CCCC2)n1` [Compound 22], the “activity against T. cruzi” value in series [2] (5 μM) was “inactive”. Also, the “effect against the T. cruzi parasite in cell culture” value (“effect against the T. cruzi parasite” below) in series [2] is “no effect”. Moreover, in series [1], the MIC50 was found to be 6 µM (≈ 1.89 µg/mL).

As to `N#Cc1nc(Nc2cccc(Br)c2)nc(NC2CCCC2)n1` [Compound 23], in series [2], the “effect against the T. cruzi parasite” value was “no effect”. For the same compound, in series [1], the MIC50 amounted to 6 µM (≈ 2.16 µg/mL). The toxicity against macrophages entry in the series with J774 macrophages is listed as “toxic”.

For the compound `N#Cc1nc(Nc2ccc(F)cc2)nc(NC2CCCC2)n1` [Compound 24], in series [1], the MIC50 was above 100 µM.

As to `Cc1cccc(Nc2nc(C#N)nc(NC3CCCC3)n2)c1` [Compound 25], the “activity against T. cruzi” value in series [2] (5 μM) was “inactive”. In addition, the “effect against the T. cruzi parasite” value in series [2] is “no effect”. Besides, the MIC50 in series [1] is 25 µM (≈ 7.36 µg/mL).

With `N#Cc1nc(Nc2ccc(Br)cc2)nc(NC2CCCC2)n1` [Compound 26], in series [1], the MIC50 was above 100 µM.

In the case of `N#Cc1nc(Nc2cccc(-c3ccccc3)c2)nc(NC2CCCC2)n1` [Compound 27], the “activity against T. cruzi” value in series [2] (5 μM) was “inactive”. Besides, the MIC50 in series [1] was determined as 25 µM (≈ 8.91 µg/mL).

In the case of `N#Cc1nc(Nc2cccc(C(F)(F)F)c2)nc(NC2CCCC2)n1` [Compound 28], the “activity against T. cruzi” value in series [2] (5 μM) is “inactive”. In series [1], the MIC50 came out at 25 µM (≈ 8.71 µg/mL).

With `N#Cc1nc(Nc2cc(F)cc(F)c2)nc(NC2CCCC2)n1` [Compound 29, 4-(cyclopentylamino)-6-(3,5-difluorophenylamino)-1,3,5-triazine-2-carbonitrile], the MIC50 in series [1] came out at 6 µM (≈ 1.9 µg/mL). The toxicity against macrophages result with J774 macrophages is reported as “toxic”.

Consider `N#Cc1nc(Nc2cc(Cl)cc(Cl)c2)nc(NC2CCCC2)n1` [Compound 30], for which the “activity against T. cruzi” value in series [2] (5 μM) is “inactive”. In addition, the MIC50 in series [1] is 25 µM (≈ 8.73 µg/mL).

With `N#Cc1nc(NCC(F)F)nc(Nc2cc(F)cc(F)c2)n1` [Compound 31], the MIC50 in series [1] was found to be 6 µM (≈ 1.87 µg/mL).

On to `CCn1cnc2c(Nc3cc(F)cc(F)c3)nc(C#N)nc21` [Compound 32, 6-(3,5-difluorophenylamino)-9-ethyl-9H-purine-2-carbonitrile], for which the “activity against T. cruzi” value in series [2] (10 μM) was “inactive”. For the same compound, the “effect against the T. cruzi parasite” value in series [2] is “no effect”. Also, the MIC50 in series [1] amounted to 25 µM (≈ 7.51 µg/mL).

For the compound `CCn1cnc2c(Nc3cccc(Cl)c3)nc(C#N)nc21` [Compound 35, 6-(3-chlorophenylamino)-9-ethyl-9H-purine-2-carbonitrile], the “activity against T. cruzi” value in series [2] (10 μM) was “inactive”. In addition, the “effect against the T. cruzi parasite” value in series [2] is recorded as “no effect”. Also, the MIC50 in series [1] came to 25 µM (≈ 7.47 µg/mL).

In the case of `N#Cc1nc(Nc2cccc(Cl)c2)c2ncn(C3CCCC3)c2n1` [Compound 36], the “activity against T. cruzi” value in series [2] (10 μM) is “inactive”. Besides, the “effect against the T. cruzi parasite” value in series [2] is reported as “no effect”. Also, the MIC50 in series [1] was 100 µM (≈ 33.9 µg/mL).

Take `CN1CCN(C(=O)N[C@@H](Cc2ccccc2)C(=O)N[C@H](/C=C/S(=O)(=O)c2ccccc2)CCc2ccccc2)CC1` [Compound K777, reference compound]: the “activity against T. cruzi” value in series [2] (10 μM) is given as “cured cell infection”.

In general, MIC50 refers to an inhibitory concentration at the 50% level, which refers to growth in some studies and to a panel of isolates in others.
